The list is not random: actives were taken first. Their share in the collection is about 2.3%.
ADAM17 inh: inhibitors of human ADAM17. recombinant ADAM17, EDANS/DABCYL FRET peptide cleavage. inhibition, % at 6.95 µM. actives 0.83% (n = 370,000). AID 720648;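 active = inhibition above the mean of compounds lying between control limits plus 3 SD, set per campaign, cut at about 8.5% in these data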;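 note: 0% = DMSO-only wells as the low control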
PLCg1 inh: PLC-gamma1 (human) inhibition, primary screen; P19174; purified PLC-gamma1, fluorogenic substrate, fluorescence; inhibition, % at 12.2 µM; actives 0.84% (n = 370,000); in the data active = inhibition above about 9.5%
PLC-beta3 inh: blocks human PLC-beta3 enzyme activity. Q01970. Purified PLC-beta3, fluorogenic substrate, fluorescence. inhibition, % at 12.2 µM. actives 0.18% (n = 370,000). AID 720704; in the data active = inhibition above about 11%;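 note: 0% = median of compound wells on plate and 100% = full blocker control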
ADAM10 inh: inhibitors of human ADAM10; O14672; recombinant ADAM10, EDANS/DABCYL FRET peptide cleavage, 3 h; inhibition, % at 7 µM; actives 0.62% (n = 370,000); AID 720582;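 active = inhibition above a per-campaign cutoff equal to the mean of compounds falling between control-based bounds plus 3 SD, cut at about 20% in these data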;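 note: 0% = DMSO wells while the 100% control is not disclosed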
DDE Tn7 FP inh: DD(E)-Tn7 binding inhibition, primary FP screen; P02675; FP displacement of FITC-Tn7 peptide from fibrin DD(E); 0% = median of compound wells per plate; inhibition, % at 8.3 µM; actives 0.13% (n = 370,000); AID 720508;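 active = inhibition above the mean of compounds falling within the control limits plus 3 SD of them, cut at about 14% in these data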;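 note: 0% = plate median of compound wells and 100% = 10 µM Aha-Tn7 peptide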
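Assay system: human fibrin DD(E) protein / Input: 2 µM fibrin DD(E) / Benchmarks: high control of 10 µM Aha-Tn7 peptide / Measured by: fluorescence polarization of the labelled Tn7 tracer / Medium: Tris buffer with calcium and detergent, pH 7.8 / Timing: 10 min compound pre-incubation, 3 h probe incubation at room temperature / Repeats: one replicate per compound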
Tn6 DDE FP: disrupts Tn6 cyclic peptide binding to fibrin D-Dimer-E complex | inhibition, % at 8.3 µM | actives 0.21% (n = 370,000) | P02675 | Fibrin DD(E) TRITC-Tn6 fluorescence polarization displacement;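 active = inhibition above a per-campaign cutoff: mean of compounds within control limits plus 3 SD, cut at about 15% in these data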;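 note: 0% = median of all compound wells on the plate and 100% = blocking peptide control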
ADAM10 confirm: confirmation of inhibitors of human ADAM10; actives 1% (n = 2,100); ADAM10 QFRET peptide cleavage, EDANS fluorescence; inhibition, % at 6.95 µM; shares compounds with ADAM10 inh;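 active = inhibition above about 20% chosen separately for each screening run, limit read from the data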;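 note: 0% = DMSO wells and 100% = marimastat wells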
ADAM17 ctr: inhibits human ADAM17 in ADAM10 exosite counter-screen. ADAM17 QFRET peptide cleavage, EDANS fluorescence. shares compounds with ADAM10 inh. actives 0.5% (n = 2,100). AID 743214. inhibition, % at 6.95 µM;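 active = mean triplicate inhibition above the solvent-only control wells' mean plus 3 SD, cut at about 12% in these data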;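 note: 0% = DMSO wells and 100% = marimastat wells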
ADAM10 counter: inhibits human ADAM10 in ADAM17 exosite counter-screen | shares compounds with ADAM17 inh | recombinant ADAM10, EDANS/DABCYL FRET peptide cleavage, 3 h | inhibition, % at 6.95 µM | actives 47% (n = 2,900) | AID 743256;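 active = mean inhibition over the triplicate runs exceeds the activity threshold set in the earlier primary screen, cut at about 20% in these data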;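 note: 0% = DMSO wells and 100% = marimastat wells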
ADAM17 confirm: confirmation of inhibitors of human ADAM17 | inhibition, % at 6.95 µM | shares compounds with ADAM17 inh | actives 65% (n = 2,900) | recombinant ADAM17, EDANS/DABCYL QFRET peptide cleavage;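 active = mean inhibition across replicates above the hit cutoff set in the primary screen, cut at about 8.5% in these data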;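 note: 0% = DMSO wells and 100% = marimastat wells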
An asterisk follows results filed as active; / = not tested or not shown.

SMILES	ADAM17 inh	PLCg1 inh	PLC-beta3 inh	ADAM10 inh	DDE Tn7 FP inh	Tn6 DDE FP	ADAM10 confirm	ADAM17 ctr	ADAM10 counter	ADAM17 confirm
COC(=O)c1cc(NC(=O)CN(c2cccc(OC)c2)S(=O)(=O)c2ccccc2)ccc1Cl	12*	3	1	24*	2	-3	6	4	34*	17*
O=C(Oc1ccc([N+](=O)[O-])cc1)O[C@H]1CC[C@@]23CCCN2C(=O)CCC[C@H]3C1	-2	0	2	-2	-8	0	/	/	/	/
Cc1nc(C(F)(F)F)ccc1C(=O)N1CCC1(C)C(=O)NS(=O)(=O)c1cccc(F)c1 (centres undefined)	-2	0	3	-4	2	-8	/	/	/	/
Cc1ccc(OCC(=O)N2CCN(c3ccc([N+](=O)[O-])c(N4CCOCC4)c3)CC2)cc1	1	1	0	2	0	6	/	/	/	/
COc1cc(C(O)c2nc(-c3cccc(C(C)C)c3)cs2)ccc1F (centres undefined)	11*	4	2	20*	-11	-2	6	2	24*	13*
COc1ccc(CNC(=O)/C=C/c2ccc(S(=O)(=O)NCc3ccco3)cc2)cc1OC	2	1	6	7	-2	-3	/	/	/	/
CNC(=O)CCc1[nH]c2ccccc2c1Sc1ccccc1	9.1*	8	5	20*	-7	-4	1	0	4	3
COc1cc(C(O)c2nc(/C=C/c3ccccc3)cs2)ccc1F (centres undefined)	17*	-3	1	42*	3	-7	3	1	22*	11*
O=C(NCC(F)(F)F)c1cc2c(c(-c3cccc(-c4ccccc4F)c3)n1)[C@@H](CCO)N(C(=O)CC1CC1)C2	10*	2	2	20*	-7	6	2	0	13	11*
COc1ccc(Cn2ccc3ccc(-c4ccc5ccn(Cc6ccc(F)cc6)c5c4)cc32)cc1	-27	-77	-107	-79	6	-2	/	/	/	/
CC(C)CNc1cccc2c1S(=O)(=O)N(Cc1cn(Cc3ccc(F)cc3)nn1)Cc1ccccc1O2	0	-12	-18	-18	4	3	/	/	/	/
CCCCCCCCOC(=O)C1=C(C)Nc2nnnn2C1c1cccs1 (centres undefined)	10*	-2	-2	20*	-3	-6	8	3	21*	8
O=C(CSc1nnc(Cc2cccs2)n1-c1ccc(Cl)cc1)Nc1ccc(OCc2ccccc2)cc1	14*	0	1	26*	8	2	13	3	23*	16*
NC(=S)N=Nc1c(O)n(CC(=O)Nc2ccccc2)c2ccccc12	-1	7	2	-3	9	3	/	/	/	/
Cc1cc(C)c(O)c(-c2n[nH]c3c2C(c2cccc(O)c2)N(Cc2ccco2)C3=O)c1 (centres undefined)	21*	6	7	37*	-2	-20	7	1	48*	23*
Cc1ccc(S(=O)(=O)c2ccc(Cl)cc2)cc1S(=O)(=O)N1CCN(C)CC1	6	1	0	-2	5	5	/	/	/	/
Cc1ccc2c(c1)-n1c(nc3cc(C)ccc3c1=O)C(Cc1ccccc1)NC2=O (centres undefined)	17*	9	5	21*	9	-3	6	2	7	6
C=C(C)C(=O)OCC(O)COc1ccc(C(C)(C)c2ccc(OCC(O)COC(=O)C(=C)C)cc2)cc1 (centres undefined)	9.5*	1	3	35*	5	-5	8	2	33*	18*
